Measured values published in ChEMBL document CHEMBL2331334, “Hybrid furoxanyl N-acylhydrazone derivatives as hits for the development of neglected diseases drug candidates” (Eur J Med Chem, 2013).
≈ marks a conversion by molar mass, not a printed value.

Experiments:
Salmonella typhimurium [1] = experiment: Mutagenicity in Salmonella typhimurium TA98 at 20 ug/plate in absence of S9 fraction; format: toxicity, organism-based; settings: salmonella enterica subsp. enterica serovar typhimurium
How it was run: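 TA98 direct plate incorporation on minimal glucose agar (Vogel-Bonner E, 40% glucose), without S9. Compounds in DMSO were run in triplicate, highest dose nontoxic to bacteria. 4-nitro-o-phenylenediamine (20.0 per plate) was the positive control and DMSO the negative. Revertants were counted manually. Mutagenic meant at least double the negative-control revertants at two consecutive doses. Values are means of two independent experiments.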

[2] = Ratio of compound IC50 to amphotericin B IC50 for mouse J774.1 cells; format: ADME; settings: read-out: Ratio IC50
Trypanosoma cruzi [3] = experiment: Trypanosomicidal activity against axenic epimastigote stage of Trypanosoma cruzi Tulahuen 2 assessed as growth inhibition; format: functional, organism-based
How it was run: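 Tulahuen 2 epimastigotes grown axenically at 28 °C in BHI-tryptose with 5% FCS, harvested late log phase, 3×10^6/mL in 24-well plates. Compound added from DMSO stock (≤1% DMSO). Growth as A590 at day 0 and day 5; % inhibition from blank-corrected absorbances; ID50 = concentration halving absorbance relative to untreated controls.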

Leishmania amazonensis = experiment: Leishmanicidal activity against axenic amastigote stage of Leishmania amazonensis MHOM/BR/76/LTB-012 assessed as growth inhibition after 72 hrs by MTT assay; format: functional, organism-based; settings: MHOM/BR/76/LTB-012, 72 h
How it was run: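 L. amazonensis axenic amastigotes (MHOM/BR/76/LTB-012), weekly passages in MAA/20 at 32 °C, 5% CO2. Seeded in 96-well plates; compounds in DMSO at 100 to 1 final, 72 h. MTT added for 4 h, stopped with 50% isopropanol–10% SDS, 30 min agitation at room temperature, A570. Triplicate; % inhibition versus control, IC50 from several concentrations.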

[4] = Selectivity index, ratio of IC50 for mouse J774.1 cells to MIC for Mycobacterium tuberculosis H37Rv; format: functional
How it was run: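 Cytotoxicity: J774.1 macrophages in DMEM with 4 mM L-glutamine and 10% heat-inactivated FCS, seeded at 5 × 10^4/well, attached 48 h at 37 °C, 5% CO2. Exposed 48 h to 12.5–400.0 µM compound or vehicle. MTT at 0.1 mg/mL final for 3 h, formazan dissolved in DMSO/glycine buffer pH 10.5, A560 read. IC50 by linear regression, divided by the MIC against the same MTB strain.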

[5] = Cytotoxicity against mouse J774.1 cells assessed as cell viability after 48 hrs by MTT assay; format: cell-based; settings: J774.1, 48 h
How it was run: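 J774.1 macrophages in DMEM with 4 mM L-glutamine and 10% heat-inactivated FCS, 5×10^4 cells/well, attached 48 h at 37 °C, 5% CO2. Exposed 48 h to compounds (12.5–400.0 µM) or vehicle. MTT 0.1 mg/mL final, 3 h at 37 °C; formazan dissolved in DMSO/glycine buffer pH 10.5, A560. IC50 by linear regression versus solvent control.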

Salmonella typhimurium [6] = experiment: Mutagenicity in Salmonella typhimurium TA98 at 6.2 to 500 ug/plate in absence of S9 fraction; format: toxicity, organism-based; settings: salmonella enterica subsp. enterica serovar typhimurium
How it was run: (§1)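 Direct plate incorporation with S. typhimurium TA98 on minimal glucose agar (Vogel-Bonner E, 40% glucose). Compounds in DMSO assayed in triplicate at doses starting from the highest non-toxic dose, with or without Aroclor-treated mouse liver S9. Controls: DMSO, 4-nitro-o-phenylenediamine (−S9), 2-aminofluorene (+S9). Revertants counted manually; mutagenic if ≥2× negative control at two consecutive doses.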

Salmonella typhimurium [7] = experiment: Mutagenicity in Salmonella typhimurium TA98 at 6.2 to 500 ug/plate in presence of S9 fraction; format: toxicity, organism-based; settings: salmonella enterica subsp. enterica serovar typhimurium; how it was run: as §1
[8] = Selectivity index, ratio of IC50 for mouse J774.1 cells to IC50 for axenic amastigote stage of Leishmania amazonensis MHOM/BR/76/LTB-012; format: toxicity; settings: read-out: Ratio IC50
Trypanosoma cruzi [9] = experiment: Trypanosomicidal activity against amastigote stage of Trypanosoma cruzi Tulahuen C4 transfected with beta-D-galactosidase infected in african green monkey Vero cells assessed as growth inhibition incubated 5 days prior to beta-D-galactopyranoside addition measured after 4 to 5 hrs by colorimetric assay; format: functional, organism-based
How it was run: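 VERO monolayer in phenol red-free RPMI 1640 with 10% FCS, infected with 5×10^4 LacZ-transfected Tulahuen C4 trypomastigotes/well, 24 h at 37 °C, 5% CO2. Compounds added for 5 days. CPRG substrate added, 4–5 h at 37 °C, A570. Actives (>50% inhibition) retested in duplicate at 10.0–0.16; IC50 by logarithmic regression versus untreated control.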

[10] = test system: Mycobacterium tuberculosis; experiment: Antimycobacterial activity against Mycobacterium tuberculosis H37Rv assessed as growth inhibition after 5 days by MTT assay; format: functional; settings: 120 h
How it was run: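 MTB inoculum made from 20–30-day slant growth in Tween 80/0.2% BSA, adjusted to McFarland No. 1, then diluted in 7H9GC broth (Middlebrook 7H9, glycerol, Casitone, OADC). Final inoculum about 1.2 × 10^6 CFU/mL. Compounds taken from DMSO stock to final 0.4–25 in broth, with a DMSO control. Plates run 5 days at 37 °C, then tetrazolium (MTT)–Tween 80 added for a further 24 h at 37 °C. Read-out is MIC.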

[11] = Selectivity index, ratio of IC50 for mouse J774.1 cells to IC50 for amastigote stage of Trypanosoma cruzi Tulahuen C4; format: toxicity; settings: read-out: Ratio IC50
Salmonella typhimurium [12] = experiment: Mutagenicity in Salmonella typhimurium TA98 at 500 ug/plate in absence of S9 fraction; format: toxicity, organism-based; settings: salmonella enterica subsp. enterica serovar typhimurium; how it was run: as §1
Salmonella typhimurium [13] = experiment: Mutagenicity in Salmonella typhimurium TA98 at 500 ug/plate in presence of S9 fraction; format: toxicity, organism-based; settings: salmonella enterica subsp. enterica serovar typhimurium; how it was run: as §1
[14] = Aqueous stability of the compound in KCl.HCl buffer at pH 2 at 1 mM after 24 hrs by spectrophotometric analysis; format: physicochemical; settings: pH 2, 24 h, 1000 µM
How it was run: (§2)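 Compound from DMSO stock, 1 mM final in aqueous buffer (KCl·HCl pH 2, acetate pH 5, Tris·HCl pH 7.4 or 8.3), incubated 37 °C for 24 h. Absorbance spectrum 250–450 nm compared with a freshly prepared, unincubated solution. TLC of ethyl acetate extracts to confirm or exclude decomposition products.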

[15] = Aqueous stability of the compound in acetate buffer at pH 5 at 1 mM after 24 hrs by spectrophotometric analysis; format: physicochemical; settings: pH 5, 24 h, 1000 µM; how it was run: as §2
Plasma = experiment: Metabolic stability in human plasma at pH 3 at 40 uM after 3 hrs; format: ADME, cell-free; settings: pH 3, 3 h
[16] = Aqueous stability of the compound in Tris.HCl buffer at pH 8.3 at 1 mM after 24 hrs by spectrophotometric analysis; format: physicochemical; settings: pH 8.3, 24 h, 1000 µM; how it was run: as §2
[17] = Aqueous stability of the compound in Tris.HCl buffer at pH 7.4 at 1 mM after 24 hrs by spectrophotometric analysis; format: physicochemical; settings: pH 7.4, 24 h, 1000 µM; how it was run: as §2
Salmonella typhimurium [18] = experiment: Mutagenicity in Salmonella typhimurium TA98 at 3.1 to 250 ug/plate in presence of S9 fraction; format: toxicity, organism-based; settings: salmonella enterica subsp. enterica serovar typhimurium; how it was run: as §1
Salmonella typhimurium [19] = experiment: Mutagenicity in Salmonella typhimurium TA98 at 3.1 to 250 ug/plate in absence of S9 fraction; format: toxicity, organism-based; settings: salmonella enterica subsp. enterica serovar typhimurium; how it was run: as §1
[20] = Selectivity index, ratio of IC50 for african green monkey Vero cells to IC50 for amastigote stage of Trypanosoma cruzi Tulahuen C4; format: toxicity, cell-based; settings: read-out: Ratio IC50

Row | Compound | IC50 (Trypanosoma cruzi [3]) [µM] | IC50 (Leishmania amazonensis) [µM] | Selectivity Index [4] | IC50 [5] [µM] | selectivity ratio [8] | IC50 (Trypanosoma cruzi [9]) [µM] | MIC [10] [µM] | selectivity ratio [11] | Stability [14] | Stability [15] | Stability (Plasma) | Stability [17] | other results
1 | Nc1ccc([N+](=O)[O-])cc1N |  |  |  |  |  |  |  |  |  |  |  |  | Activity (Salmonella typhimurium [1]): Toxic
2 | O=C(N/N=C/c1ccc2no[n+]([O-])c2c1)c1ccc2c(c1)OCO2 | 50 | 1.3 | <2 | 174 | 134 | > 28.4 | > 76.7 | < 5 |  |  |  |  | selectivity ratio [2]: 28.5; Activity (Salmonella typhimurium [6]): Non-toxic; Activity (Salmonella typhimurium [7]): Non-toxic
3 | Cc1[nH]cnc1C(=O)N/N=C/c1ccc2no[n+]([O-])c2c1 | 172 |  | 0.8 | 33.9 |  | > 35 | 43.7 (≈ 12.5 µg/mL) | < 1 |  |  |  |  | Activity (Salmonella typhimurium [12]): Toxic; Activity (Salmonella typhimurium [13]): Toxic
4 | O=C(N/N=C/c1ccc2no[n+]([O-])c2c1)c1cccnc1 | 35.5 |  | 0.7 | 31 |  | > 35.3 | 44.2 (≈ 12.5 µg/mL) | < 0.9 | Stable | Stable | Stable | Stable | Stability [16]: Stable
5 | O=C(N/N=C/c1ccc2no[n+]([O-])c2c1)c1cnn(-c2ccccc2)c1 | 29.5 | 1.4 | <2 | 37.1 | 27 | > 30.9 | > 17.9 |  |  |  |  |  | selectivity ratio [2]: 5
6 | Cc1c(/C=N/NC(=O)c2ccncc2)no[n+]1[O-] | > 300 | 25.3 | >250 | > 400 | > 16 | > 40.5 | 1.6 (≈ 0.396 µg/mL) |  | Stable | Stable | Stable | Stable | Stability [16]: Stable; Activity (Salmonella typhimurium [6]): Non-toxic; Activity (Salmonella typhimurium [7]): Non-toxic
7 | COc1cc(/C=N/NC(=O)c2no[n+]([O-])c2C)ccc1O |  | 1.7 |  | > 400 | > 235 |  | > 85.6 |  |  |  |  |  | selectivity ratio [2]: 50; Activity (Salmonella typhimurium [6]): Non-toxic; Activity (Salmonella typhimurium [7]): Non-toxic
8 | O=C(N/N=C/c1c(-c2ccccc2)no[n+]1[O-])c1ccc2c(c1)OCO2 | 50 |  | <2 | 162 |  | < 30.7 | > 71 | > 5 | Stable | Stable | Stable | Stable | Stability [16]: Stable; Activity (Salmonella typhimurium [18]): Non-toxic; Activity (Salmonella typhimurium [19]): Non-toxic
9 | Cc1nc2ccccn2c1C(=O)N/N=C/c1c(-c2ccccc2)no[n+]1[O-] | 5 |  | 3.2 | 56.2 |  | 0.91 | 17.3 (≈ 6.27 µg/mL) | 62 | Stable | Stable | Stable | Stable | selectivity ratio [20]: 12; Activity (Salmonella typhimurium [18]): Non-toxic; Activity (Salmonella typhimurium [19]): Non-toxic
10 | Cc1c(/C=N/NC(=O)c2ccc3c(c2)OCO3)no[n+]1[O-] | > 150 | 3.3 | <1.5 | 132 | 40 | > 34.5 | > 86.2 | < 1.5 |  |  |  |  | 
11 | Cc1nc2ccccn2c1C(=O)N/N=C/c1no[n+]([O-])c1C | > 150 | 12.6 |  | > 400 | > 32 | > 33.3 | > 83.3 |  |  |  |  |  | 
12 | Cc1c(C(=O)N/N=C/c2ccc([N+](=O)[O-])cc2)no[n+]1[O-] | > 150 | 7.9 |  | > 300 | > 38 | > 34.4 | > 85.9 |  |  |  |  |  | 
13 | CC1CS(=O)(=O)CCN1/N=C/c1ccc([N+](=O)[O-])o1 (centres undefined) [NIFURTIMOX] |  |  |  |  |  | 10.4 |  | 27 |  |  |  |  | selectivity ratio [20]: 7.7
